{
  "source": "ChEMBL document CHEMBL2034866",
  "about": "“Design, synthesis and biological evaluation of a novel series of 1,3,4-oxadiazole bearing N-methyl-4-(trifluoromethyl)phenyl pyrazole moiety as cytotoxic agents” (Eur J Med Chem, 2012)",
  "data": [
    {"test_system": "MCF7", "assay": "(§1) Cytotoxicity against human MCF7 cells after 24 hrs by MTT assay", "format": "functional, cell-based", "details": "not given", "summary_of_the_method": "(§2)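 Exponentially growing cells were seeded at 10⁴ cells/well and allowed to attach for 24 h. Compounds were dissolved in 0.1% DMSO, diluted in medium and added across 1–100 for 24 h; controls received medium with 0.1% DMSO. MTT (1 mg/mL) was added for 4 h at 37 °C, formazan was solubilised in DMSO and A540 read. Assays were run in triplicate, with % cytotoxicity calculated from control-, blank- and test-well absorbances.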", "values": [
      {"smiles": "Cn1nc(-c2nnc(SCCOc3ccccc3F)o2)cc1-c1ccc(C(F)(F)F)cc1", "Activity": "Dose-dependent effect"},
      {"smiles": "Cn1nc(-c2nnc(SCc3c(F)cccc3F)o2)cc1-c1ccc(C(F)(F)F)cc1", "Activity": "Dose-dependent effect"},
      {"smiles": "Cn1nc(-c2nnc(SCCc3ccc(F)cc3)o2)cc1-c1ccc(C(F)(F)F)cc1", "Activity": "Dose-dependent effect"},
      {"smiles": "Cn1nc(-c2nnc(SCc3ccc(Cl)cc3F)o2)cc1-c1ccc(C(F)(F)F)cc1", "Activity": "Dose-dependent effect"},
      {"smiles": "Cn1nc(-c2nnc(SCc3ccc(C(F)(F)F)cc3)o2)cc1-c1ccc(C(F)(F)F)cc1", "Activity": "Dose-dependent effect"}
    ]},
    {"test_system": "MCF7", "assay": "as §1", "format": "functional, cell-based", "details": "MCF7, 24 h", "summary_of_the_method": "as §2", "units": {"IC50": "µM"}, "values": [
      {"smiles": "Cn1nc(-c2ccc(C(F)(F)F)cc2)cc1-c1nnc(SCc2c(F)cccc2F)o1", "IC50": 46.2},
      {"smiles": "Cn1nc(-c2ccc(C(F)(F)F)cc2)cc1-c1nnc(SCCc2ccc(F)cc2)o1", "IC50": 45.4},
      {"smiles": "Cn1nc(-c2nnc(SCCOc3ccccc3F)o2)cc1-c1ccc(C(F)(F)F)cc1", "IC50": 23.1},
      {"smiles": "Cn1nc(-c2nnc(SCc3c(F)cccc3F)o2)cc1-c1ccc(C(F)(F)F)cc1", "IC50": 26.2},
      {"smiles": "Cn1nc(-c2ccc(C(F)(F)F)cc2)cc1-c1nnc(S)o1", "IC50": "> 100"},
      {"smiles": "Cn1nc(-c2nnc(SCc3cccc([N+](=O)[O-])c3)o2)cc1-c1ccc(C(F)(F)F)cc1", "IC50": "> 100"},
      {"smiles": "Cn1nc(-c2nnc(SCc3ccc(Cl)c(Cl)c3)o2)cc1-c1ccc(C(F)(F)F)cc1", "IC50": 27.2},
      {"smiles": "Cn1nc(-c2nnc(SCc3cccc(Cl)c3Cl)o2)cc1-c1ccc(C(F)(F)F)cc1", "IC50": 32.2},
      {"smiles": "Cn1nc(-c2nnc(SCCc3ccc(F)cc3)o2)cc1-c1ccc(C(F)(F)F)cc1", "IC50": 25.2},
      {"smiles": "Cn1nc(-c2ccc(C(F)(F)F)cc2)cc1-c1nnc(SCc2cccc([N+](=O)[O-])c2)o1", "IC50": "> 100"},
      {"smiles": "Cn1nc(-c2ccc(C(F)(F)F)cc2)cc1-c1nnc(SCc2cccc(Cl)c2Cl)o1", "IC50": 60.2},
      {"smiles": "Cn1nc(-c2nnc(SCc3ccc(Cl)cc3F)o2)cc1-c1ccc(C(F)(F)F)cc1", "IC50": 18.2},
      {"smiles": "Cn1nc(-c2ccc(C(F)(F)F)cc2)cc1-c1nnc(SCc2ccc(C(F)(F)F)cc2)o1", "IC50": 27.1},
      {"smiles": "Cn1nc(-c2nnc(SCc3ccc(C(F)(F)F)cc3)o2)cc1-c1ccc(C(F)(F)F)cc1", "IC50": 15.5},
      {"smiles": "Cn1nc(-c2nnc(S)o2)cc1-c1ccc(C(F)(F)F)cc1", "IC50": "> 100"},
      {"smiles": "Cn1nc(-c2ccc(C(F)(F)F)cc2)cc1-c1nnc(SCCOc2ccccc2F)o1", "IC50": 33.3}
    ]},
    {"test_system": "A549", "assay": "Cytotoxicity against human A549 cells after 24 hrs by MTT assay", "format": "functional, cell-based", "details": "A549, 24 h", "summary_of_the_method": "as §2", "units": {"IC50": "µM"}, "values": [
      {"smiles": "Cn1nc(-c2ccc(C(F)(F)F)cc2)cc1-c1nnc(SCc2c(F)cccc2F)o1", "IC50": 72.2},
      {"smiles": "Cn1nc(-c2ccc(C(F)(F)F)cc2)cc1-c1nnc(SCCc2ccc(F)cc2)o1", "IC50": 84.2},
      {"smiles": "Cn1nc(-c2nnc(SCCOc3ccccc3F)o2)cc1-c1ccc(C(F)(F)F)cc1", "IC50": 48.1},
      {"smiles": "Cn1nc(-c2nnc(SCc3c(F)cccc3F)o2)cc1-c1ccc(C(F)(F)F)cc1", "IC50": 38},
      {"smiles": "COc1cccc2c1C(=O)c1c(O)c3c(c(O)c1C2=O)C[C@@](O)(C(=O)CO)C[C@@H]3O[C@H]1C[C@H](N)[C@H](O)[C@H](C)O1", "note": "[DOXORUBICIN]", "IC50": 3.28},
      {"smiles": "Cn1nc(-c2nnc(SCc3ccc(Cl)c(Cl)c3)o2)cc1-c1ccc(C(F)(F)F)cc1", "IC50": 44.2},
      {"smiles": "Cn1nc(-c2nnc(SCc3cccc(Cl)c3Cl)o2)cc1-c1ccc(C(F)(F)F)cc1", "IC50": 54.3},
      {"smiles": "Cn1nc(-c2nnc(SCCc3ccc(F)cc3)o2)cc1-c1ccc(C(F)(F)F)cc1", "IC50": 39},
      {"smiles": "Cn1nc(-c2ccc(C(F)(F)F)cc2)cc1-c1nnc(SCc2cccc(Cl)c2Cl)o1", "IC50": 84.2},
      {"smiles": "Cn1nc(-c2nnc(SCc3ccc(Cl)cc3F)o2)cc1-c1ccc(C(F)(F)F)cc1", "IC50": 48.2},
      {"smiles": "Cn1nc(-c2ccc(C(F)(F)F)cc2)cc1-c1nnc(SCc2ccc(C(F)(F)F)cc2)o1", "IC50": 39.8},
      {"smiles": "Cn1nc(-c2nnc(SCc3ccc(C(F)(F)F)cc3)o2)cc1-c1ccc(C(F)(F)F)cc1", "IC50": 29.2},
      {"smiles": "Cn1nc(-c2ccc(C(F)(F)F)cc2)cc1-c1nnc(SCCOc2ccccc2F)o1", "IC50": 68.1}
    ]},
    {"test_system": "not listed separately", "assay": "Cytotoxicity against mouse EAC cells after 24 hrs by MTT assay", "format": "functional, cell-based", "details": "Ehrlich", "summary_of_the_method": "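Mouse Ehrlich ascites tumour cells were given at least one in vitro passage before use, then plated at 10⁴ cells/well with 24 h attachment. Compounds in 0.1% DMSO/medium were tested at 1–100 for 24 h against vehicle controls. MTT (1 mg/mL) was applied for 4 h at 37 °C, formazan dissolved in DMSO and A540 read. Done in triplicate; % cytotoxicity was taken relative to control and blank absorbances.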", "units": {"IC50": "µM"}, "values": [
      {"smiles": "Cn1nc(-c2ccc(C(F)(F)F)cc2)cc1-c1nnc(SCc2c(F)cccc2F)o1", "IC50": 38.5},
      {"smiles": "Cn1nc(-c2ccc(C(F)(F)F)cc2)cc1-c1nnc(SCCc2ccc(F)cc2)o1", "IC50": 39.5},
      {"smiles": "Cn1nc(-c2nnc(SCCOc3ccccc3F)o2)cc1-c1ccc(C(F)(F)F)cc1", "IC50": 25.2},
      {"smiles": "Cn1nc(-c2nnc(SCc3c(F)cccc3F)o2)cc1-c1ccc(C(F)(F)F)cc1", "IC50": 28.2},
      {"smiles": "Cn1nc(-c2ccc(C(F)(F)F)cc2)cc1-c1nnc(S)o1", "IC50": 75.3},
      {"smiles": "Cn1nc(-c2nnc(SCc3cccc([N+](=O)[O-])c3)o2)cc1-c1ccc(C(F)(F)F)cc1", "IC50": "> 100"},
      {"smiles": "Cn1nc(-c2nnc(SCc3ccc(Cl)c(Cl)c3)o2)cc1-c1ccc(C(F)(F)F)cc1", "IC50": 46.2},
      {"smiles": "Cn1nc(-c2nnc(SCc3cccc(Cl)c3Cl)o2)cc1-c1ccc(C(F)(F)F)cc1", "IC50": 36.8},
      {"smiles": "Cn1nc(-c2nnc(SCCc3ccc(F)cc3)o2)cc1-c1ccc(C(F)(F)F)cc1", "IC50": 29.2},
      {"smiles": "Cn1nc(-c2ccc(C(F)(F)F)cc2)cc1-c1nnc(SCc2cccc([N+](=O)[O-])c2)o1", "IC50": "> 100"},
      {"smiles": "Cn1nc(-c2ccc(C(F)(F)F)cc2)cc1-c1nnc(SCc2cccc(Cl)c2Cl)o1", "IC50": 56.5},
      {"smiles": "Cn1nc(-c2nnc(SCc3ccc(Cl)cc3F)o2)cc1-c1ccc(C(F)(F)F)cc1", "IC50": 26.2},
      {"smiles": "Cn1nc(-c2ccc(C(F)(F)F)cc2)cc1-c1nnc(SCc2ccc(C(F)(F)F)cc2)o1", "IC50": 27.2},
      {"smiles": "Cn1nc(-c2nnc(SCc3ccc(C(F)(F)F)cc3)o2)cc1-c1ccc(C(F)(F)F)cc1", "IC50": 20.5},
      {"smiles": "Cn1nc(-c2nnc(S)o2)cc1-c1ccc(C(F)(F)F)cc1", "IC50": 68.2},
      {"smiles": "Cn1nc(-c2ccc(C(F)(F)F)cc2)cc1-c1nnc(SCCOc2ccccc2F)o1", "IC50": 35.1}
    ]},
    {"test_system": "MCF7", "assay": "Cytotoxicity against human MCF7 cells after 48 hrs by MTT assay", "format": "functional, cell-based", "details": "MCF7, 48 h", "summary_of_the_method": "(§3)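 Time-course MTT: MCF-7 cells were seeded at 5 × 10³ cells/well and exposed to compounds at 1–50. % cytotoxicity and IC50 were determined at 24, 48 and 72 h using MTT read-out at 540 nm. Each experiment was performed independently three times and reported as mean ± SD.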", "units": {"IC50": "µM"}, "values": [
      {"smiles": "Cn1nc(-c2nnc(SCCOc3ccccc3F)o2)cc1-c1ccc(C(F)(F)F)cc1", "IC50": 19.2},
      {"smiles": "Cn1nc(-c2nnc(SCc3c(F)cccc3F)o2)cc1-c1ccc(C(F)(F)F)cc1", "IC50": 20.5},
      {"smiles": "Cn1nc(-c2nnc(SCCc3ccc(F)cc3)o2)cc1-c1ccc(C(F)(F)F)cc1", "IC50": 21.1},
      {"smiles": "Cn1nc(-c2nnc(SCc3ccc(Cl)cc3F)o2)cc1-c1ccc(C(F)(F)F)cc1", "IC50": 12.2},
      {"smiles": "Cn1nc(-c2nnc(SCc3ccc(C(F)(F)F)cc3)o2)cc1-c1ccc(C(F)(F)F)cc1", "IC50": 8.86}
    ]},
    {"test_system": "MCF7", "assay": "Cytotoxicity against human MCF7 cells after 72 hrs by MTT assay", "format": "functional, cell-based", "details": "MCF7, 72 h", "summary_of_the_method": "as §3", "units": {"IC50": "µM"}, "values": [
      {"smiles": "Cn1nc(-c2nnc(SCCOc3ccccc3F)o2)cc1-c1ccc(C(F)(F)F)cc1", "IC50": 14.2},
      {"smiles": "Cn1nc(-c2nnc(SCc3c(F)cccc3F)o2)cc1-c1ccc(C(F)(F)F)cc1", "IC50": 16.2},
      {"smiles": "Cn1nc(-c2nnc(SCCc3ccc(F)cc3)o2)cc1-c1ccc(C(F)(F)F)cc1", "IC50": 18.1},
      {"smiles": "Cn1nc(-c2nnc(SCc3ccc(Cl)cc3F)o2)cc1-c1ccc(C(F)(F)F)cc1", "IC50": 9.8},
      {"smiles": "Cn1nc(-c2nnc(SCc3ccc(C(F)(F)F)cc3)o2)cc1-c1ccc(C(F)(F)F)cc1", "IC50": 5.25}
    ]},
    {"test_system": "MCF7", "assay": "Ratio of IC50 for human MCF7 cells after 24 hrs to IC50 for human MCF7 cells after 48 hrs by MTT assay", "format": "functional", "details": "not given", "summary_of_the_method": "(§4)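 MCF-7 cells at 5 × 10³ cells/well were treated with compounds at 1–50, and MTT IC50 values were determined at 24, 48 and 72 h (three independent experiments, mean ± SD). The fold reduction is the 24 h IC50 divided by the 48 h or 72 h IC50.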", "values": [
      {"smiles": "Cn1nc(-c2nnc(SCc3ccc(C(F)(F)F)cc3)o2)cc1-c1ccc(C(F)(F)F)cc1", "Ratio IC50": 1.75}
    ]},
    {"test_system": "MCF7", "assay": "Ratio of IC50 for human MCF7 cells after 24 hrs to IC50 for human MCF7 cells after 72 hrs by MTT assay", "format": "functional", "details": "not given", "summary_of_the_method": "as §4", "values": [
      {"smiles": "Cn1nc(-c2nnc(SCc3ccc(C(F)(F)F)cc3)o2)cc1-c1ccc(C(F)(F)F)cc1", "Ratio IC50": 2.96}
    ]},
    {"test_system": "MCF7", "assay": "Cytotoxicity against human MCF7 cells at 1 to 50 uM by MTT assay", "format": "functional, cell-based", "details": "TDE = time-dependent effect", "summary_of_the_method": "as §3", "values": [
      {"smiles": "Cn1nc(-c2nnc(SCCOc3ccccc3F)o2)cc1-c1ccc(C(F)(F)F)cc1", "Activity": "tde"},
      {"smiles": "Cn1nc(-c2nnc(SCc3c(F)cccc3F)o2)cc1-c1ccc(C(F)(F)F)cc1", "Activity": "tde"},
      {"smiles": "Cn1nc(-c2nnc(SCCc3ccc(F)cc3)o2)cc1-c1ccc(C(F)(F)F)cc1", "Activity": "tde"},
      {"smiles": "Cn1nc(-c2nnc(SCc3ccc(Cl)cc3F)o2)cc1-c1ccc(C(F)(F)F)cc1", "Activity": "tde"},
      {"smiles": "Cn1nc(-c2nnc(SCc3ccc(C(F)(F)F)cc3)o2)cc1-c1ccc(C(F)(F)F)cc1", "Activity": "tde"}
    ]}
  ]
}
